Results reported in ChEMBL document CHEMBL5674876, “Epigenetic Activation of Pro-angiogenic Signaling Pathways in Human Endothelial Progenitors Increases Vasculogenesis” (Stem Cell Reports, 2017).
Active and inactive are the calls of the source. The rule behind the calls is not given here.

Assays:
[1] = target: Histone-lysine N-methyltransferase EZH2 (Homo sapiens) (UniProt Q15910); experiment: Inhibition of EZH2 in human umbilical cord derived endothelial colony forming cells assessed as decrease in H3K27me1 level at 0.01 to 5 uM measured after 24 to 72 hrs by Western blotting analysis; format: cell-based; conditions: Umbilical cord derived endothelial colony forming cell, dose 0.01-5 µM, time 24-72 hrs
Chain of Histone-lysine N-methyltransferase EZH2 (Homo sapiens) (Q15910 whole entry, looked up): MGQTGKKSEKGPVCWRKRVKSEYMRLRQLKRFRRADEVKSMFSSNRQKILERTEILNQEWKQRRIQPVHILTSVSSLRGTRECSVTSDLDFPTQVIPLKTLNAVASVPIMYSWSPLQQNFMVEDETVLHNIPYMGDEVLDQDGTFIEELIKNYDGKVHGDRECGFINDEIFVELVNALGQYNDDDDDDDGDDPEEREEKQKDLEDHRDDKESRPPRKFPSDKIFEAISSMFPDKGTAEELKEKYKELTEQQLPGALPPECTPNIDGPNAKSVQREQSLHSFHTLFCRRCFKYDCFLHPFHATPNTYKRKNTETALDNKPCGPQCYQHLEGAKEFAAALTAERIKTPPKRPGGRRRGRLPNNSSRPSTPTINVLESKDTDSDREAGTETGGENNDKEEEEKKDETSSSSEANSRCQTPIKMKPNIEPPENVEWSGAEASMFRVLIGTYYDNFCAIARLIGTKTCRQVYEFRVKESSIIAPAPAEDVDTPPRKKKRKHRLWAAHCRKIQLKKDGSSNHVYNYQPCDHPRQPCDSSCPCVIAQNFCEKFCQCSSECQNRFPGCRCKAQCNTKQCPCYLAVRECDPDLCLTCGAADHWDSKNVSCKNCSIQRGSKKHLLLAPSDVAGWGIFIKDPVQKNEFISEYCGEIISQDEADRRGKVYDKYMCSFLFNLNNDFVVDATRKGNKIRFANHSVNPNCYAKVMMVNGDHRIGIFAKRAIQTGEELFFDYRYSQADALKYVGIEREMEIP
How it was run: (§1)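 Human cord-blood ECFC clones, at least three independent, passages 3–6, grown in EGM-2 with 10% FBS. Histone methylation marks were assessed by western blot, with total histone H3 and H4 as loading controls.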

[2] = target: Histone-lysine N-methyltransferase EZH2 (Homo sapiens) (UniProt Q15910); experiment: Inhibition of EZH2 in human umbilical cord derived endothelial colony forming cells assessed as decrease in H3K4me3 level at 0.01 to 5 uM measured after 24 to 72 hrs by Western blotting analysis; format: cell-based; conditions: Umbilical cord derived endothelial colony forming cell, dose 0.01-5 µM, time 24-72 hrs; how it was run: as §1
[3] = test system: HUVEC; experiment: Effect on pro-angiogenic property in human umbilical cord derived endothelial colony forming cells assessed as increase in ERK1 protein phosphorylation by Western blotting analysis; format: functional, cell-based
[4] = test system: Umbilical cord derived endothelial colony forming cell; experiment: Activation of WNT pro-angiogenic pathway in human umbilical cord derived endothelial colony forming cells by measuring MML1 level in presence of panobinostat by qRT-PCR analysis; format: cell-based; conditions: filed as activator
[5] = test system: Umbilical cord derived endothelial colony forming cell; experiment: Activation of WNT pro-angiogenic pathway in human umbilical cord derived endothelial colony forming cells by measuring FZD1 level in presence of panobinostat by qRT-PCR analysis; format: cell-based; conditions: filed as activator
[6] = test system: HUVEC; experiment: Resistance to induction of cell apoptosis in human umbilical cord derived endothelial colony forming cells in presence of panobinostat by annexin V staining analysis; format: functional, cell-based
How it was run: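 ECFCs were pretreated with the epigenetic drugs or vehicle and kept in serum-containing EGM-2. Apoptosis was scored by flow cytometry after annexin V and 7-AAD staining. Values are expressed as percentage of vehicle-treated control, mean ±SEM, three independent experiments each in duplicate.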

[7] = test system: Umbilical cord derived endothelial colony forming cell; experiment: Activation of WNT pro-angiogenic pathway in human umbilical cord derived endothelial colony forming cells by measuring FZD2 level in presence of panobinostat by qRT-PCR analysis; format: cell-based; conditions: filed as activator
[8] = target: DNA (cytosine-5)-methyltransferase 1 (Homo sapiens) (UniProt P26358); experiment: Inhibition of DNMT1 in human umbilical cord derived endothelial colony forming cells assessed as decrease in protein level by Western blotting analysis; format: cell-based; conditions: Umbilical cord derived endothelial colony forming cell
Chain of DNA (cytosine-5)-methyltransferase 1 (Homo sapiens) (P26358 whole entry): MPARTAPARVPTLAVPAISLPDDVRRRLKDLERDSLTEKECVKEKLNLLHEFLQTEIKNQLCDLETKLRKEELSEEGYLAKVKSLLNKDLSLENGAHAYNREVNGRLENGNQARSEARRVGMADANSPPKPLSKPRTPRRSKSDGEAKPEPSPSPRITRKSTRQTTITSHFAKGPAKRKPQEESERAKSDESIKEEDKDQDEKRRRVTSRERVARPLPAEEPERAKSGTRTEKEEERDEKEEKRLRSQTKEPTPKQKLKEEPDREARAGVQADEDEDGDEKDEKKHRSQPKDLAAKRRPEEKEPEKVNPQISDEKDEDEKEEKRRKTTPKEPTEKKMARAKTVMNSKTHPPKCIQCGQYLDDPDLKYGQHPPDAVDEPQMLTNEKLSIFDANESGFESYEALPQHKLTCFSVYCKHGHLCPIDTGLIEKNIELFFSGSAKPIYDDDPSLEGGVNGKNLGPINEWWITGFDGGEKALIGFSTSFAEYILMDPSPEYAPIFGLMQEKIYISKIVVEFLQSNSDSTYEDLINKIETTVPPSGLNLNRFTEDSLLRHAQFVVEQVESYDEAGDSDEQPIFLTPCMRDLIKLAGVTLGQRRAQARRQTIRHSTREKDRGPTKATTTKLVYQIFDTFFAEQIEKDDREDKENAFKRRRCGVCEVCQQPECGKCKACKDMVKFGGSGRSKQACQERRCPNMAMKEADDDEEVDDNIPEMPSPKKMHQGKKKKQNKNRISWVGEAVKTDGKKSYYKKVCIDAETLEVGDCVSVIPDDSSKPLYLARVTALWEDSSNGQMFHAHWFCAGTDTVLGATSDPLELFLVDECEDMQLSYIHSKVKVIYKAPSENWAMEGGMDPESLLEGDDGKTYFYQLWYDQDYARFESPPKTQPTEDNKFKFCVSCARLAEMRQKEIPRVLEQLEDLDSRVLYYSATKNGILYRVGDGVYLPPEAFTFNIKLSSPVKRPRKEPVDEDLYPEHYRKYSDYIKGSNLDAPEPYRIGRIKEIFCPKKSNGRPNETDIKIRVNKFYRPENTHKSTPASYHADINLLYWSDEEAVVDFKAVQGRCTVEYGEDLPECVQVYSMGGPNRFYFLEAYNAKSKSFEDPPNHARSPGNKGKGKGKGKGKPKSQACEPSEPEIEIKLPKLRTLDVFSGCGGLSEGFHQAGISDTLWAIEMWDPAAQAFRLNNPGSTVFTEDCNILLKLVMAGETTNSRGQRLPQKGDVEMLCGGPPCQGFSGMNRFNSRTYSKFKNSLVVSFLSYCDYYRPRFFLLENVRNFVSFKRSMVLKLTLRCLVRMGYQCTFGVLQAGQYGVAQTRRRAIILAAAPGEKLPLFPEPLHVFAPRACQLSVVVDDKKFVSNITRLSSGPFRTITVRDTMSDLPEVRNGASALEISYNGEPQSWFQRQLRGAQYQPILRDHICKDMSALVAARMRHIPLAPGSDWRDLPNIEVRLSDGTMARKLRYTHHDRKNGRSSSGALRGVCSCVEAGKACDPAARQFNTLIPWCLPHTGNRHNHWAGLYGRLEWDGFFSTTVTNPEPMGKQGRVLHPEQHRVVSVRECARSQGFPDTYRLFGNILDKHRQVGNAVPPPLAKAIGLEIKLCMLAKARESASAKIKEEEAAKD

[9] = test system: HUVEC; experiment: Effect on pro-angiogenic property in human umbilical cord derived endothelial colony forming cells assessed as increase in DLL4 level in presence of panobinostat by qRT-PCR analysis; format: functional, cell-based
[10] = test system: Umbilical cord derived endothelial colony forming cell; experiment: Activation of WNT pro-angiogenic pathway in human umbilical cord derived endothelial colony forming cells by measuring JAG1 level in presence of panobinostat by qRT-PCR analysis; format: cell-based; conditions: filed as activator
[11] = test system: HUVEC; experiment: Downregulation of SEMA3A in human umbilical cord derived endothelial colony forming cells by qRT-PCR analysis; format: functional, cell-based
[12] = test system: HUVEC; experiment: Effect on pro-angiogenic property in human umbilical cord derived endothelial colony forming cells assessed as increase in intracellular NOTCH protein phosphorylation by Western blotting analysis; format: functional, cell-based
[13] = test system: HUVEC; experiment: Effect on pro-angiogenic property in human umbilical cord derived endothelial colony forming cells assessed as increase in VEGFR1 protein level by Western blotting analysis; format: functional, cell-based
[14] = species: Mus musculus; experiment: Effect on restoration of blood flow in athymic nude CD1 hindlimb ischemia mouse model in presence of panobinostat for 28 days by laser doppler perfusion imaging analysis; format: functional, organism-based; conditions: time 28.0 day
How it was run: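 Left femoral artery ligated in 8-week-old female athymic nude CD1 mice; 5 × 10^5 ECFCs pretreated with the combination or vehicle, in 50 μL PBS, given as two intramuscular injections into adductor muscle after skin closure. Perfusion measured by laser Doppler pre-op, day 0 and later days; ischemic/non-ischemic ratio, n = 7–8 mice to day 14, 3–4 to day 28.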

[15] = target: Histone acetyltransferase p300 (Homo sapiens) (UniProt Q09472); experiment: Inhibition of acetyl transferase P300 in human umbilical cord derived endothelial colony forming cells assessed as decrease in protein level by Western blotting analysis; format: cell-based; conditions: Umbilical cord derived endothelial colony forming cell
Chain of Histone acetyltransferase p300 (Homo sapiens) (Q09472 whole entry): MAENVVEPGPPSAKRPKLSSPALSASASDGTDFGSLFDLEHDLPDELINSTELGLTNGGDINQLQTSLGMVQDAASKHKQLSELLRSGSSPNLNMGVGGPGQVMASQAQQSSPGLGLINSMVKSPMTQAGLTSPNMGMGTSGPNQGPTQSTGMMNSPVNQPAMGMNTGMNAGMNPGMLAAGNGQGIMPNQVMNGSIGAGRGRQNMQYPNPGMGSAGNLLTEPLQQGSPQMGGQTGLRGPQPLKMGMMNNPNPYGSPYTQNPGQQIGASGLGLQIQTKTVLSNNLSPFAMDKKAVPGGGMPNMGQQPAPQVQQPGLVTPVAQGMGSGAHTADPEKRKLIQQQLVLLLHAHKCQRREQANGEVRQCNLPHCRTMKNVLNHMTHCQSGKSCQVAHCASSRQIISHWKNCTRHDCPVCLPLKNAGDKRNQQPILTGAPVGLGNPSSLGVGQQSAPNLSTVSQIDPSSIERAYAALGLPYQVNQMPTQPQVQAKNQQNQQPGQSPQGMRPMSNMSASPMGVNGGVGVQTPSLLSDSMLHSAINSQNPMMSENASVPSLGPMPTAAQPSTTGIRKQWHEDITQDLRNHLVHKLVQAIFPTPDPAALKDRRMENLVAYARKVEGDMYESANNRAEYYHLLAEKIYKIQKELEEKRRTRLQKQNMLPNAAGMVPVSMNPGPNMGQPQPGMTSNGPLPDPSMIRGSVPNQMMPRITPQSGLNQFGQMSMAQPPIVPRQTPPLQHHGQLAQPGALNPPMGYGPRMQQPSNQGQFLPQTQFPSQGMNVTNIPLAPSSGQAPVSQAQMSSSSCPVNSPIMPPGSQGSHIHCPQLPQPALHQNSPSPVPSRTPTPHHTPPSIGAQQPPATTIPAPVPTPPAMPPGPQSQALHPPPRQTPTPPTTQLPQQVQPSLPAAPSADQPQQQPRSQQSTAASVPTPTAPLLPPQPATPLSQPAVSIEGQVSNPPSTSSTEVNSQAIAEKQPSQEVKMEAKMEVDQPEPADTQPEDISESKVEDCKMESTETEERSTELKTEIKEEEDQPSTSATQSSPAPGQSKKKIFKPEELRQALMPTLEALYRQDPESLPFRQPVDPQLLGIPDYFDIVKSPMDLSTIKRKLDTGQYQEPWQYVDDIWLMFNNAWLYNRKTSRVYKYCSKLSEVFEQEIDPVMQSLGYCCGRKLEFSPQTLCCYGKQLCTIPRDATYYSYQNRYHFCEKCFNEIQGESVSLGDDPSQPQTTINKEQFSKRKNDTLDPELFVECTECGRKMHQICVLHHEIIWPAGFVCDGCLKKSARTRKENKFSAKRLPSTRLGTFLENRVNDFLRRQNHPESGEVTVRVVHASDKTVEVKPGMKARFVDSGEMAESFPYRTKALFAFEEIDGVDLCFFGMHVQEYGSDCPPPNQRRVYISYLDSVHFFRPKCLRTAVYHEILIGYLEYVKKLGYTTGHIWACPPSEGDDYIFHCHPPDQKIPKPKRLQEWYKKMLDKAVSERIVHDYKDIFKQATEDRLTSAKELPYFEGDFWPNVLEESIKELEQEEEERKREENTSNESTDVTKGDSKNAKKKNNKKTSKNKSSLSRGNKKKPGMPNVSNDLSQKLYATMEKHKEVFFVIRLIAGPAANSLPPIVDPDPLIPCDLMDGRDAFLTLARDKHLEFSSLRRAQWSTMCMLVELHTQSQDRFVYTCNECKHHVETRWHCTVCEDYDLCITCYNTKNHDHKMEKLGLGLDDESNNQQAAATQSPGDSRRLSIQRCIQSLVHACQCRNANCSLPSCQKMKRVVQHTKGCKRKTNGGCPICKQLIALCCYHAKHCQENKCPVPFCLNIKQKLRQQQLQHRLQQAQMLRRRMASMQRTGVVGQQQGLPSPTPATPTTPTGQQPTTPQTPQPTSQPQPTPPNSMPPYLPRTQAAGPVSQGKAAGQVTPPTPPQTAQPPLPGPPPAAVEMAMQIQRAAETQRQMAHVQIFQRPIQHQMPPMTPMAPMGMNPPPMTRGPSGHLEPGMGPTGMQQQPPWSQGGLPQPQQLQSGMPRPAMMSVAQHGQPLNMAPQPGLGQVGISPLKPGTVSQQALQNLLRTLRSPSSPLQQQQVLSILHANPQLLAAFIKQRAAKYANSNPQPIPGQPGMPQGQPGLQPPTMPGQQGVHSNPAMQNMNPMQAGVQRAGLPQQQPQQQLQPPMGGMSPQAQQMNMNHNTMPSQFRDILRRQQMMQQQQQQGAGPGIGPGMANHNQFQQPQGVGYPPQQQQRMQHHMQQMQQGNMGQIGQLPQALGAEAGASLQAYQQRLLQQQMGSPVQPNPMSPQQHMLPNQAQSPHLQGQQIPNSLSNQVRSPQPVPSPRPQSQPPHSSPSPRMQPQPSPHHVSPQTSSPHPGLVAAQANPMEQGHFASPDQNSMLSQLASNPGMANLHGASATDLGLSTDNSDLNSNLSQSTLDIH
How it was run: (§2)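 Cord-blood ECFCs were treated with an EZH2 inhibitor at 5 μM for 72 hr, then an HDAC inhibitor at 10 nM for 2 hr, or with vehicle. Levels of the epigenetic enzymes were read by western blot, with tubulin as loading control.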

[16] = test system: Umbilical cord derived endothelial colony forming cell; experiment: Activation of WNT pro-angiogenic pathway in human umbilical cord derived endothelial colony forming cells by measuring TCF7L1 level in presence of panobinostat by qRT-PCR analysis; format: cell-based; conditions: filed as activator
[17] = test system: Umbilical cord derived endothelial colony forming cell; experiment: Activation of WNT pro-angiogenic pathway in human umbilical cord derived endothelial colony forming cells by measuring WNT5A level in presence of panobinostat by qRT-PCR analysis; format: cell-based; conditions: filed as activator
[18] = test system: HUVEC; experiment: Effect on human umbilical cord derived endothelial colony forming cells assessed as increase in H3K4me3 level in presence of panobinostat measured after removal of drug by qRT-PCR analysis; format: functional, cell-based
[19] = test system: HUVEC; experiment: Effect on human umbilical cord derived endothelial colony forming cells assessed as decrease in H3K27me3 level by ChIP-qPCR analysis; format: functional, cell-based
[20] = test system: HUVEC; experiment: Effect on pro-angiogenic property in human umbilical cord derived endothelial colony forming cells assessed as increase in cell migration treated at 5 uM for 72 hrs in presence of panobinostat measured by crystal violet staining analysis based gap closure assay; format: functional
[21] = test system: Mus musculus; experiment: In vivo upregulation of pro-angiogneic pathway in athymic nude CD1 hindlimb ischemia mouse model in presence of panobinostat treated for 28 days; format: functional, organism-based; conditions: time 28.0 day
[22] = test system: HUVEC; experiment: Effect on pro-angiogenic property in human umbilical cord derived endothelial colony forming cells assessed as formation of capillary network on matrigel; format: functional, cell-based; conditions: dose 0.01-5 µM
How it was run: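 Drug- or vehicle-pretreated ECFCs seeded at 5,000 cells/well on phenol-red-free growth-factor-reduced Matrigel in duplicate; after 24 hr stained with 5 μg/mL calcein 5 min at 37°C, imaged at 2.5×. Total tube length expressed as percentage of vehicle control ±SEM, three independent experiments.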

[23] = test system: HUVEC; experiment: Resistance to serum induced starvation of cell apoptosis in human umbilical cord derived endothelial colony forming cells grown in EBM2 medium measured in presence of panobinostat by annexin V staining analysis; format: functional, cell-based
How it was run: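 Drug- or vehicle-pretreated ECFCs were serum-starved overnight (16 hr) in EBM-2 lacking supplements. Cells were then suspended in annexin V binding buffer, stained with annexin V and 7-AAD, and analysed by flow cytometry. Values are percentage of vehicle control ±SEM, n = 3 experiments in duplicate.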

[24] = test system: HUVEC; experiment: Effect on pro-angiogenic property in human umbilical cord derived endothelial colony forming cells assessed as increase in HEY2 level in presence of panobinostat by qRT-PCR analysis; format: functional, cell-based
[25] = test system: HUVEC; experiment: Effect on pro-angiogenic property in human umbilical cord derived endothelial colony forming cells assessed as increase in VEGFR2 protein level by Western blotting analysis; format: functional, cell-based
[26] = test system: Umbilical cord derived endothelial colony forming cell; experiment: Inhibition of H3K9 methyltransferase G9a in human umbilical cord derived endothelial colony forming cells assessed as decrease in protein level by Western blotting analysis; format: cell-based; how it was run: as §2
[27] = test system: Umbilical cord derived endothelial colony forming cell; experiment: Activation of WNT pro-angiogenic pathway in human umbilical cord derived endothelial colony forming cells by measuring WNT11 level in presence of panobinostat by qRT-PCR analysis; format: cell-based; conditions: filed as activator

Question: Which inhibition [1] does the source give for `CCCc1cc(C)[nH]c(=O)c1CNC(=O)c1cc(-c2ccnc(N3CCN(C)CC3)c2)cc2c1cnn2C(C)C` here?
Answer: inactive

Question: What about the inhibition [2] of the same compound?
Answer: inactive

Question: And the Activity [3]?
Answer: Active

Question: What about the Activity [4] of the same compound?
Answer: Active

Question: And the Activity [5]?
Answer: Active

Question: And the Activity [6]?
Answer: Active

Question: What about the Activity [7] of the same compound?
Answer: Active

Question: And the inhibition [8]?
Answer: inactive

Question: And the Activity [9]?
Answer: Active

Question: What about the Activity [10] of the same compound?
Answer: Active

Question: What about the Activity [11] of the same compound?
Answer: Active

Question: And the Activity [12]?
Answer: Active

Question: What about the Activity [13] of the same compound?
Answer: Active

Question: What about the Activity [14] of the same compound?
Answer: Active

Question: What about the inhibition [15] of the same compound?
Answer: inactive

Question: What about the Activity [16] of the same compound?
Answer: Active

Question: And the Activity [17]?
Answer: Active

Question: And the Activity [18]?
Answer: Active

Question: What about the Activity [19] of the same compound?
Answer: Active

Question: And the Activity [20]?
Answer: Active

Question: And the Activity [21]?
Answer: Active

Question: What about the Activity [22] of the same compound?
Answer: Dose-Dependent Effect

Question: And the Activity [23]?
Answer: Active

Question: And the Activity [24]?
Answer: Active

Question: What about the Activity [25] of the same compound?
Answer: Active

Question: And the inhibition [26]?
Answer: inactive

Question: And the Activity [27]?
Answer: Active
